We go through eleven molecules from ChEMBL document CHEMBL1129498, “Azole endothelin antagonists. 2. Structure-activity studies” (J Med Chem, 1996).

The test system of one test is MMQ. Put plainly: Inhibitory activity was evaluated by measuring the PI hydrolysis in MMQ cell line. It is filed as functional, cell-based, Rattus norvegicus. Summed up:
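MMQ cells (0.4 × 10⁶ cells/mL) labeled 16 h with 10 µCi/mL [³H]myoinositol in RPMI, PBS-washed, then held 60 min in buffer A with protease inhibitors and 10 mM LiCl. Compound pre-incubated 5 min, then 1 nM ET-1 challenge for 30 min at 37 °C, stopped with chloroform-methanol. Total inositol phosphates extracted and taken from the aqueous phase by AG1-X8 anion-exchange batch chromatography.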

The target of the next test is T1, Endothelin-1 receptor (Rattus norvegicus, UniProt P26684).
T1 sequence (P26684 whole entry): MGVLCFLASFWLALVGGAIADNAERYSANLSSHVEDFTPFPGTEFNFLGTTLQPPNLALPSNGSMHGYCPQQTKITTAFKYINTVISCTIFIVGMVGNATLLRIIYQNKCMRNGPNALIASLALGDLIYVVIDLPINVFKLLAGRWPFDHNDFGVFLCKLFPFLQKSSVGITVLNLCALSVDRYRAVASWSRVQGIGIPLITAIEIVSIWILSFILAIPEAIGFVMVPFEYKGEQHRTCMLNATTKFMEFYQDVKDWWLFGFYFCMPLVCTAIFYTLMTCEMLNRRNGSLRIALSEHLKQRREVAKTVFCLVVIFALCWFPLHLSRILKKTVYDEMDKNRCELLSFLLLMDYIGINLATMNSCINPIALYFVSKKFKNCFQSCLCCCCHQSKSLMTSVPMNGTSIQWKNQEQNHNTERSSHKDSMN
Briefly: Inhibitory activity was evaluated against ET- A Binding to Endothelin A receptor in MMQ cell homogenates. It is filed as cell-free.

Test [1] has as its target T2, Endothelin receptor type B (Sus scrofa, UniProt P35463).
T2 sequence (P35463 whole entry): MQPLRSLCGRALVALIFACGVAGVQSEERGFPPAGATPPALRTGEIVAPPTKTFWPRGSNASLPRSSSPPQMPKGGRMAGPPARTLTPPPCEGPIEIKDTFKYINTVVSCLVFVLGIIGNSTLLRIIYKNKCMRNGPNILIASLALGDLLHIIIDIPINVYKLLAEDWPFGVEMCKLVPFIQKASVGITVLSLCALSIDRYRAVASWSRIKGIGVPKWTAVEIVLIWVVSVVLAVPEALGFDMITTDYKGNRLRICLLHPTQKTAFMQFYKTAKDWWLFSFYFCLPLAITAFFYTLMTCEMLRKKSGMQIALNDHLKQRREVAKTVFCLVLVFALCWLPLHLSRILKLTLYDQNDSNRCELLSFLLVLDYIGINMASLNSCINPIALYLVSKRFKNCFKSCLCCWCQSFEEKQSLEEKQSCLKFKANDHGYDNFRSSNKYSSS
Put plainly: Inhibitory activity was evaluated against ET- B Binding to Endothelin B receptor from porcine cerebellar membranes.

Regarding `Cc1[nH]c([C@@H](Cc2cn(C)c3ccccc23)NC(=O)[C@H](CC(C)C)NC(=O)NC2CCCCC2)nc1C(=O)O`, the IC50 – broadly, the concentration that inhibits the measured activity by half – came to 4.1 nM in the test on MMQ (Rattus norvegicus, MMQ); 11 nM on Endothelin-1 receptor; 34000 nM in test [1].

With `Cc1oc([C@@H](Cc2cn(C)c3ccccc23)NC(=O)[C@H](CC(C)C)NC(=O)Nc2ccccc2)nc1C(=O)O`, the IC50 was determined as 53 nM in the test on MMQ (Rattus norvegicus, MMQ); 16 nM at Endothelin-1 receptor; 30000 nM in test [1].

For `Cc1oc([C@@H](Cc2cn(C)c3ccccc23)NC(=O)[C@H](CC(C)C)NC(=O)N2CCc3ccccc32)nc1C(=O)O`, the IC50 in the test on MMQ (Rattus norvegicus, MMQ) was 3.6 nM; at Endothelin-1 receptor it was 5.9 nM; in test [1], 34000 nM.

For the molecule `Cc1[nH]c([C@@H](Cc2cn(C)c3ccccc23)NC(=O)[C@H](CC(C)C)NC(=O)NC2CCCCCC2)nc1C(=O)O`, the IC50 in the test on MMQ (Rattus norvegicus, MMQ) came to 87 nM; at Endothelin-1 receptor, 60 nM; in test [1] it was 42000 nM.

As for `Cc1[nH]c([C@@H](Cc2cn(C)c3ccccc23)NC(=O)[C@H](CC(C)C)NC(=O)Nc2ccccc2)nc1C(=O)O`, the IC50 in the test with MMQ (Rattus norvegicus, MMQ) amounted to 1.3 nM; at Endothelin-1 receptor, 7.6 nM; in test [1], 37000 nM.

Take `Cc1oc([C@@H](Cc2cn(C)c3ccccc23)NC(=O)[C@H](CC(C)C)NC(=O)N2CCOC23CCCCC3)nc1C(=O)O`: the IC50 worked out at 6.1 nM in the test on MMQ (Rattus norvegicus, MMQ); 5.7 nM on Endothelin-1 receptor; 35000 nM in test [1].

Turning to `Cc1[nH]c([C@@H](Cc2cn(C)c3ccccc23)NC(=O)[C@H](CC(C)C)NC(=O)NC2CCCC(C)C2)nc1C(=O)O` (stereo partly drawn), the IC50 stood at 8.6 nM in the test with MMQ (Rattus norvegicus, MMQ); 26 nM on Endothelin-1 receptor; 22000 nM in test [1].

For `Cc1oc([C@@H](Cc2cn(C)c3ccccc23)NC(=O)[C@H](CC(C)C)NC(=O)N2CCCc3ccccc32)nc1C(=O)O`, the IC50 is 0.9 nM in the test on MMQ (Rattus norvegicus, MMQ); 33 nM at Endothelin-1 receptor; 66000 nM in test [1].

On to `Cc1oc([C@@H](Cc2cn(C)c3ccccc23)NC(=O)[C@H](CC(C)C)NC(=O)Nc2ccccc2F)nc1C(=O)O`, for which the IC50 in the test on MMQ (Rattus norvegicus, MMQ) came to 26 nM; on Endothelin-1 receptor, 17 nM; in test [1] it was 2400 nM.

On to `Cc1[nH]c([C@@H](Cc2cn(C)c3ccccc23)NC(=O)[C@H](CC(C)C)NC(=O)NC2CC3CCC2C3)nc1C(=O)O` (stereo in doubt; 14o), for which the IC50 was 16 nM in the test with MMQ (mmq), 29 nM on Endothelin-1 receptor and 8300 nM in test [1].

In the case of `Cc1[nH]c([C@@H](Cc2cn(C)c3ccccc23)NC(=O)[C@H](CC(C)C)NC(=O)NC2CC3CCC2C3)nc1C(=O)O` (stereo in doubt; 14p), the figures for the half-inhibitory concentration (IC50) (in the test on MMQ (mmq); at Endothelin-1 receptor; in test [1]) were 36 nM, 19 nM and 9500 nM, respectively.
